In data set [1] the test system is Mus musculus. The data set is described as follows: Analgesic activity against formalin-induced pain in po dosed mouse. The class given is ADME, organism-based. Summed up:
(§1)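 Fasted male NMRI mice (20–25 g) dosed orally with test drug or vehicle (5% Tween 80) 15 min before 20 µl of 1% formalin injected sc into right hindpaw. Licking/biting time read by visual observation at 20–25 min post-formalin (late phase). Percent decrease versus daily vehicle group; Mann–Whitney U-test; ED50 from Boltzmann sigmoidal fit.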

Another data set is filed under the species Rattus norvegicus. The data set can be described thus: Inhibition of human recombinant NR1/NR2A receptor expressed in rat cortical cells assessed as NMDA-evoked increase in intracellular calcium level at 15 uM. The class given is cell-based. Summed up: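 Fluo-4/AM Ca2+ fluorimetry on a plate reader, applied to cells expressing recombinant NR1/NR2A receptors. Inhibition (%) of the NMDA-evoked intracellular Ca2+ increase measured at 15 µM compound.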
In general terms: Calcium flux is commonly read through the fluorescence of an indicator in the cells.

The target in data set [2] is Glutamate NMDA receptor. The data set is described as follows: Inhibition of NMDA receptor in rat cortical cells assessed as NMDA-evoked increase in intracellular calcium level. Type of data set: cell-based. Summed up:
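Rat cortical cell culture loaded with Fluo-4/AM. Baseline and NMDA-evoked intracellular Ca2+ changes monitored by fluorimetry on a plate reader. Number of experiments (n) given per compound.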

Data set [3] has as its target Glutamate NMDA receptor (Rattus norvegicus) (UniProt P35439+Q00959+Q00960+Q00961+Q62645+Q8VHN2+Q9R1M7). The data set is described as follows: Inhibition of NMDA receptor in rat cortical cells assessed as NMDA-evoked increase in intracellular calcium level at 0.1 uM. Type of data set: cell-based. A digest of the protocol:
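Rat cortical cell culture loaded with Fluo-4/AM. Baseline and NMDA-evoked intracellular Ca2+ changes monitored by fluorimetry on a plate reader. Read-out is inhibition of the NMDA-evoked Ca2+ rise, with percent inhibition taken at 0.1 µM compound. Number of experiments (n) given per compound.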

The test system of data set [4] is Mus musculus. The data set can be described thus: Analgesic activity against formalin-induced pain in mouse at 20 mg/kg, po. The class given is ADME, organism-based. Set-up: dose 20 mg/kg, route oral. The note with it: in vivo. Summed up: as §1
For data set [5], the target named is Glutamate NMDA receptor. The data set can be described thus: Displacement of [3H]Ro-256981 from NMDA receptor in rat forebrain membrane. The class given is cell membranes. A digest of the protocol:
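Binding assay on rat forebrain membrane using tritiated Ro-25,6981 as radioligand.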

The term ED50 denotes the dose at which the effect has come halfway, by size or by number of responders. A higher ED50 goes with a need for a large dose. Usually inhibition stands for the change of the read-out against control, counted positive when it falls. In general, IC50 refers to the midpoint of a concentration-inhibition curve. What is called Ki is the equilibrium dissociation constant of an inhibitor or competing ligand from its target. High values mean lower affinity, low ones higher affinity.

Consider `O=C(c1cc(=O)c2cc(O)ccc2[nH]1)N1CCC(Cc2ccc(F)cc2)CC1`, for which the ED50 with Mus musculus [1] is 9.5 mg/kg. Further, in the data set listed under Rattus norvegicus, the inhibition is -0.9%. In addition, the IC50 on Glutamate NMDA receptor [2] worked out at 8.7 nM.

Regarding `O=C(c1cc(=O)c2ccc(O)cc2[nH]1)N1CCC(Cc2ccccc2)CC1`, the inhibition in the data set filed under Rattus norvegicus was 9.1%; in data set [3] it was 27.9%.

As for `O=C(c1cc(=O)c2cc(O)ccc2[nH]1)N1CCC(Oc2ccc(Cl)cc2)CC1`, in the data set with Mus musculus [4], the Activity result is “Not Active”. In the data set listed under Rattus norvegicus, the inhibition stood at 5.1%. Further, the half-inhibitory concentration (IC50) on Glutamate NMDA receptor [2] was found to be 7.1 nM.

On to `CC(=O)Nc1ccc2[nH]c(C(=O)N3CCC(Cc4ccccc4)CC3)cc(=O)c2c1`, for which the values for the inhibition (in the data set filed under Rattus norvegicus; in data set [3]) were 12.4% and 2.6%, respectively.

For `O=C(c1cc(=O)c2cc(O)ccc2[nH]1)N1CCC(Oc2ccccc2)CC1`, the ED50 in the data set on Mus musculus [1] stood at 8.5 mg/kg. The inhibition in the data set listed under Rattus norvegicus worked out at 0.7%. For the same compound, the IC50 on Glutamate NMDA receptor [2] came to 49.6 nM.

`O=C(c1nc(=O)c2cc(O)ccc2[nH]1)N1CCC(Cc2ccccc2)CC1`: in the data set filed under Rattus norvegicus, the inhibition came to 13.9%. In addition, the IC50 on Glutamate NMDA receptor [2] was 317 nM.

As for `O=C(c1cc2cc(O)ccc2[nH]1)N1CCC(Cc2ccccc2)CC1`, the inhibition in the data set filed under Rattus norvegicus is 17.2%. The IC50 on Glutamate NMDA receptor [2] is 25 nM.

`C[C@H]([C@@H](O)c1ccc(O)cc1)N1CCC(Cc2ccccc2)CC1`: the inhibition in the data set listed under Rattus norvegicus was -2.7%.

In the data set with Mus musculus [1], `Cc1ccc(OC2CCN(C(=O)c3cc(=O)c4cc(O)ccc4[nH]3)CC2)cc1` displayed an ED50 of 8.2 mg/kg. The inhibition in the data set listed under Rattus norvegicus is -3.5%. Also, affinity at Glutamate NMDA receptor [5] was put at a Ki of 4.2 nM. Also, the IC50 at Glutamate NMDA receptor [2] was determined as 6.2 nM.

`Cc1ccc(CC2CCN(C(=O)c3cc(=O)c4cc(O)ccc4[nH]3)CC2)cc1` yielded an ED50 in the data set on Mus musculus [1] of 10.6 mg/kg. The inhibition in the data set listed under Rattus norvegicus is -2.4%. Also, the IC50 on Glutamate NMDA receptor [2] turned out to be 11 nM.

As to `O=C(c1cc(=O)c2cc3[nH]c(=O)oc3cc2[nH]1)N1CCC(Cc2ccccc2)CC1`, in the data set with Mus musculus [1], the ED50 was over 20 mg/kg. For the same compound, the inhibition in the data set listed under Rattus norvegicus was -2.1%. Also, the IC50 at Glutamate NMDA receptor [2] stood at 21.7 nM.

Take `O=C(c1cc(=O)c2cc(O)ccc2[nH]1)N1CCC(Cc2ccc(Cl)cc2)CC1`: the Activity entry in the data set on Mus musculus [4] is reported as “Not Active”. Moreover, the inhibition in the data set listed under Rattus norvegicus is -5.1%. The IC50 on Glutamate NMDA receptor [2] came out at 9.1 nM.

As to `O=C(c1cc(=O)c2cc(O)ccc2[nH]1)N1CCC(Cc2ccccc2)CC1`, the Activity entry in the data set on Mus musculus [4] is recorded as “Not Active”. Moreover, the inhibition in the data set listed under Rattus norvegicus was 8.9%. Further, the IC50 on Glutamate NMDA receptor [2] turned out to be 9.1 nM.

Regarding `O=C(c1cc2ccc(O)cc2[nH]1)N1CCC(Cc2ccccc2)CC1`, the inhibition in the data set listed under Rattus norvegicus was determined as 15.6%.

Take `O=C(c1nc2ccc(O)cc2[nH]1)N1CCC(Cc2ccccc2)CC1`: in the data set listed under Rattus norvegicus, the inhibition was found to be 21%.

On to `O=C(c1cc(=O)c2ccccc2[nH]1)N1CCC(Cc2ccccc2)CC1`, for which the figures for the inhibition (in the data set listed under Rattus norvegicus; in data set [3]) were 1.1% and 4.5%, respectively.

Values taken from ChEMBL document CHEMBL1146273, “Kynurenic acid amides as novel NR2B selective NMDA receptor antagonists” (Bioorg Med Chem Lett, 2007).
